From ChEMBL document CHEMBL4038284, “Synthesis of novel quinoline-based 4,5-dihydro-1H-pyrazoles as potential anticancer, antifungal, antibacterial and antiprotozoal agents” (Eur J Med Chem, 2017)
Converted amounts (≈) assume the structure as drawn.

Experiments:
Cryptococcus neoformans [1] = assay: Growth inhibition of Cryptococcus neoformans ATCC 32264 at 250 ug/ml incubated for 48 hrs under dark condition by broth microdilution method relative to control; assay type: functional; conditions: ATCC 32264, 48 h, read-out: GI
In short: (§1)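 CLSI M27-A3 broth microdilution in RPMI-1640, DMSO ≤1%. Inoculum 1-5 × 10^3 CFU/mL. Incubated 48 h at 30 °C, dark. % inhibition = 100 − (OD405 test − sterility control)/(OD405 growth control − sterility control), with growth and sterility control wells. Triplicate.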

Klebsiella pneumoniae [2] = assay: Antibacterial activity against carbapenemase positive Klebsiella pneumoniae BAA 1705 after 24 hrs by resazurin dye based microdilution assay; assay type: functional; conditions: BAA 1705, 24 h
In short: (§2)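 MIC taken as the lowest concentration giving visible inhibition and/or by resazurin (1 mg/mL). Gentamicin was the control. Run in duplicate, repeated at least three times.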

U-937 = assay: Cytotoxicity against human U937 cells after 72 hrs by MTT assay; assay type: cell-based; conditions: u-937, 72 h
In short: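 Exponentially growing U-937 at 1 × 10^5 cells/mL in RPMI-1640 with 10% FBS were exposed to 200, 50, 12.5 and 3.125 µg/mL for 72 h at 37 °C, 5% CO2. MTT for 3 h, stopped with isopropanol/SDS, formazan read at 570 nm, blank-corrected. LC50 by Probit from % viability against untreated cells. Triplicate, at least two independent experiments.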

Cryptococcus neoformans [3] = assay: Growth inhibition of Cryptococcus neoformans ATCC 32264 at 3.4 ug/ml incubated for 48 hrs under dark condition by broth microdilution method relative to control; assay type: functional; conditions: ATCC 32264, 48 h, read-out: GI
Trypanosoma cruzi = assay: Antitrypanosomal activity against Trypanosoma cruzi Tulahuen intracellular amastigote harboring LacZ infected in human U937 cells after 72 hrs by CPRG/Nonidet reagent based spectrophotometric method; assay type: functional, cell-based; conditions: U-937, 72 h
In short: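 U-937 cells at 2.5 × 10^5 cells/mL in RPMI-1640 with 10% serum and 0.1 µg/mL PMA were infected with β-galactosidase-transfected Tulahuen epimastigotes at 5 parasites per cell. Infected cells were exposed to 50, 12.5, 3.125 and 0.78 µg/mL for 72 h. CPRG (100 uM) and 0.1% Nonidet P-40 were added for 3 h, read at 570 nm. EC50 by Probit. Triplicate, at least two experiments; benznidazole as reference.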

Pseudomonas aeruginosa = assay: Antibacterial activity against Pseudomonas aeruginosa ATCC 27853 after 24 hrs by resazurin dye based microdilution assay; assay type: functional; conditions: ATCC 27853, 24 h; in short: as §2
Candida albicans [4] = assay: Growth inhibition of Candida albicans ATCC 10231 at 125 ug/ml incubated for 48 hrs under dark condition by broth microdilution method relative to control; assay type: functional; conditions: ATCC 10231, 48 h, read-out: GI; in short: as §1
Candida albicans [5] = assay: Growth inhibition of Candida albicans ATCC 10231 at 15.62 ug/ml incubated for 48 hrs under dark condition by broth microdilution method relative to control; assay type: functional; conditions: ATCC 10231, 48 h, read-out: GI; in short: as §1
Plasmodium falciparum = assay: Antiplasmodial activity against chloroquine-sensitive Plasmodium falciparum 3D7 assessed as reduction in parasitic LDH activity after 48 hrs by Malstat reagent based […] method; assay type: functional; conditions: 3D7, 48 h
In short: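 Unsynchronized P. falciparum 3D7 at 0.5% parasitemia and 1% hematocrit in RPMI with 3% Albumax II. Exposed to 100, 25, 6.25 and 1.56 µg/mL for 48 h at 37 °C under 90% N2/5% CO2/5% O2. After three freeze-thaw cycles, LDH measured with Malstat and NBT/PES, 1 h in the dark, read at 650 nm. IC50 by Probit; triplicate, ≥2 experiments.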

Leishmania panamensis = assay: Antileshmanial activity against EpiR/GFP fused Leishmania panamensis MHOM/CO/87/UA140 intracellular amastigotes infected in human […] cells after 72 hrs by flow cytometric method; assay type: functional, cell-based; conditions: MHOM/CO/87/UA140, 72 h
In short: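 PMA-treated U-937 cells (3 × 10^5 cells/mL) infected with stationary-phase GFP L. panamensis promastigotes (15:1), 3 h at 34 °C, then washed. After 24 h, compounds added at 50, 12.5, 3.125 and 0.78 µg/mL for 72 h at 37 °C. EC50 by Probit; triplicate, two experiments.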

Candida albicans [6] = assay: Growth inhibition of Candida albicans ATCC 10231 at 250 ug/ml incubated for 48 hrs under dark condition by broth microdilution method relative to control; assay type: functional; conditions: ATCC 10231, 48 h, read-out: GI; in short: as §1
Candida albicans [7] = assay: Growth inhibition of Candida albicans ATCC 10231 at 62.5 ug/ml incubated for 48 hrs under dark condition by broth microdilution method relative to control; assay type: functional; conditions: ATCC 10231, 48 h, read-out: GI; in short: as §1
Candida albicans [8] = assay: Antifungal activity against Candida albicans ATCC 10231 incubated for 48 hrs under dark condition by broth microdilution method; assay type: functional; conditions: ATCC 10231, 48 h
In short: (§3)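 CLSI M27-A3 broth microdilution in RPMI-1640, DMSO ≤1%, compounds at 250-0.98 µg/mL final. Inoculum 1-5 × 10^3 CFU/mL. Incubated 48 h at 30 °C in a moist dark chamber, read at OD405. MIC80 and MIC50 taken from % inhibition dose-response curves (mean ± SEM, triplicate). Amphotericin B was the positive control.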

Cryptococcus neoformans [9] = assay: Growth inhibition of Cryptococcus neoformans ATCC 32264 at 7.8 ug/ml incubated for 48 hrs under dark condition by broth microdilution method relative to control; assay type: functional; conditions: ATCC 32264, 48 h, read-out: GI; in short: as §1
Cryptococcus neoformans [10] = assay: Growth inhibition of Cryptococcus neoformans ATCC 32264 at 15.62 ug/ml incubated for 48 hrs under dark condition by broth microdilution method relative to control; assay type: functional; conditions: ATCC 32264, 48 h, read-out: GI; in short: as §1
Staphylococcus aureus [11] = assay: Antibacterial activity against methicillin-resistant Staphylococcus aureus ATCC 43300 after 24 hrs by resazurin dye based microdilution assay; assay type: functional; conditions: ATCC 43300, 24 h
In short: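 Broth microdilution in Mueller Hinton broth, inoculum 5 × 10^5 – 8 × 10^5. Compound stocks diluted in MHB with 5% DMSO and 0.1% Tween 80. Incubation 24 h at 35-37 °C. MIC is the lowest concentration with visible growth inhibition and/or by resazurin (1 mg/mL) read-out. Gentamicin as control. Run in duplicate, replicated at least three times.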

Cryptococcus neoformans [12] = assay: Growth inhibition of Cryptococcus neoformans ATCC 32264 at 125 ug/ml incubated for 48 hrs under dark condition by broth microdilution method relative to control; assay type: functional; conditions: ATCC 32264, 48 h, read-out: GI; in short: as §1
Cryptococcus neoformans [13] = assay: Growth inhibition of Cryptococcus neoformans ATCC 32264 at 31.25 ug/ml incubated for 48 hrs under dark condition by broth microdilution method relative to control; assay type: functional; conditions: ATCC 32264, 48 h, read-out: GI; in short: as §1
Klebsiella pneumoniae [14] = assay: Antibacterial activity against ESBL positive Klebsiella pneumoniae ATCC 700603 after 24 hrs by resazurin dye based microdilution assay; assay type: functional; conditions: Klebsiella pneumoniae, 700603, 24 h; in short: as §2
Cryptococcus neoformans [15] = assay: Growth inhibition of Cryptococcus neoformans ATCC 32264 at 62.5 ug/ml incubated for 48 hrs under dark condition by broth microdilution method relative to control; assay type: functional; conditions: ATCC 32264, 48 h, read-out: GI; in short: as §1
Neisseria gonorrhoeae = assay: Antibacterial activity against beta lactamase positive Neisseria gonorrhoeae ATCC 31426 by oxidase test; assay type: functional
In short: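 Agar dilution MIC on GC agar with 1% isovitalex containing increasing compound concentrations. Plates inoculated with about 1×10^4 CFU (5 µL). MIC is the lowest concentration that inhibited growth, with growth confirmed by oxidase test. Run in duplicate, repeated at least three times.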

Staphylococcus aureus [16] = assay: Antibacterial activity against methicillin-sensitive Staphylococcus aureus ATCC 25923 after 24 hrs by resazurin dye based microdilution assay; assay type: functional; conditions: ATCC 25923, 24 h; in short: as §2
Candida albicans [17] = assay: Growth inhibition of Candida albicans ATCC 10231 at 31.25 ug/ml incubated for 48 hrs under dark condition by broth microdilution method relative to control; assay type: functional; conditions: ATCC 10231, 48 h, read-out: GI; in short: as §1
Candida albicans [18] = assay: Growth inhibition of Candida albicans ATCC 10231 at 3.4 ug/ml incubated for 48 hrs under dark condition by broth microdilution method relative to control; assay type: functional; conditions: ATCC 10231, 48 h, read-out: GI
Cryptococcus neoformans [19] = assay: Antifungal activity against Cryptococcus neoformans ATCC 32264 incubated for 48 hrs under dark condition by broth microdilution method; assay type: functional; conditions: ATCC 32264, 48 h; in short: as §3
Escherichia coli = assay: Antibacterial activity against Escherichia coli ATCC 25922 after 24 hrs by resazurin dye based microdilution assay; assay type: functional; conditions: ATCC 25922, 24 h; in short: as §2
Candida albicans [20] = assay: Growth inhibition of Candida albicans ATCC 10231 at 7.8 ug/ml incubated for 48 hrs under dark condition by broth microdilution method relative to control; assay type: functional; conditions: ATCC 10231, 48 h, read-out: GI; in short: as §1
Staphylococcus aureus [21] = assay: Antibacterial activity against vancomycin-intermediate Staphylococcus aureus after 24 hrs by resazurin dye based microdilution assay; assay type: functional; in short: as §2

| Structure (SMILES) | inhibition of growth at 250 µg/mL (Cryptococcus neoformans [1]) [%] | MIC (Klebsiella pneumoniae [2]) [mg/L] | LC50 (U-937) [mg/L] | inhibition of growth at 3.4 µg/mL (Cryptococcus neoformans [3]) [%] | EC50 (Trypanosoma cruzi) [mg/L] | MIC (Pseudomonas aeruginosa) [mg/L] | inhibition of growth at 125 µg/mL (Candida albicans [4]) [%] | inhibition of growth at 15.62 µg/mL (Candida albicans [5]) [%] | EC50 (Plasmodium falciparum) [mg/L] | EC50 (Leishmania panamensis) [mg/L] | inhibition of growth at 250 µg/mL (Candida albicans [6]) [%] | inhibition of growth at 62.5 µg/mL (Candida albicans [7]) [%] | MIC50 (Candida albicans [8]) [mg/L] | MIC80 (Candida albicans [8]) [mg/L] | inhibition of growth at 7.8 µg/mL (Cryptococcus neoformans [9]) [%] | inhibition of growth at 15.62 µg/mL (Cryptococcus neoformans [10]) [%] | MIC (Staphylococcus aureus [11]) [mg/L] | inhibition of growth at 125 µg/mL (Cryptococcus neoformans [12]) [%] | inhibition of growth at 31.25 µg/mL (Cryptococcus neoformans [13]) [%] | MIC (Klebsiella pneumoniae [14]) [mg/L] | also measured |
| --- | --- | --- | --- | --- | --- | --- | --- | --- | --- | --- | --- | --- | --- | --- | --- | --- | --- | --- | --- | --- | --- |
| CC(=O)N1N=C(c2ccc(Cl)cc2)CC1c1cccc(Nc2ccnc3cc(Cl)ccc23)c1 (stereo not given) | 100 | > 1000 | 17 (≈ 35.8 µM) | 11.1 | 6.57 (≈ 13.8 µM) | > 1000 | 38.8 | 20 | 26.3 (≈ 55.4 µM) | 5.53 (≈ 11.6 µM) | 40.9 | 22.5 | ≥ 250 | ≥ 250 | 26.7 | 18.7 | > 1000 | 53.4 | 28.1 | > 1000 | inhibition of growth at 62.5 µg/mL (Cryptococcus neoformans [15]): 32.2%; MIC (Neisseria gonorrhoeae): > 1000 mg/L; MIC (Staphylococcus aureus [16]): > 1000 mg/L; inhibition of growth at 31.25 µg/mL (Candida albicans [17]): 21.6%; inhibition of growth at 3.4 µg/mL (Candida albicans [18]): 14.7%; MIC50 (Cryptococcus neoformans [19]): 125 mg/L (≈ 263 µM); MIC80 (Cryptococcus neoformans [19]): 250 mg/L (≈ 526 µM); MIC (Escherichia coli): > 1000 mg/L; inhibition of growth at 7.8 µg/mL (Candida albicans [20]): 19.6%; MIC (Staphylococcus aureus [21]): > 1000 mg/L |
| O=CN1N=C(c2ccccc2)CC1c1cccc(Nc2ccnc3cc(Cl)ccc23)c1 (stereo not given) | 54.1 | > 1000 | 1.3 (≈ 3.05 µM) | 7.63 | > 0.6 | > 1000 | 16.9 | 4.31 | 17.7 (≈ 41.4 µM) | 1.72 (≈ 4.03 µM) | 29.9 | 10.1 | ≥ 250 | ≥ 250 | 11.2 | 20.7 | > 1000 | 47.2 | 29.7 | > 1000 | inhibition of growth at 62.5 µg/mL (Cryptococcus neoformans [15]): 34.4%; MIC (Neisseria gonorrhoeae): > 1000 mg/L; MIC (Staphylococcus aureus [16]): > 1000 mg/L; inhibition of growth at 31.25 µg/mL (Candida albicans [17]): 8.44%; inhibition of growth at 3.4 µg/mL (Candida albicans [18]): 2.19%; MIC50 (Cryptococcus neoformans [19]): 250 mg/L (≈ 586 µM); MIC80 (Cryptococcus neoformans [19]): ≥ 250 mg/L; MIC (Escherichia coli): > 1000 mg/L; inhibition of growth at 7.8 µg/mL (Candida albicans [20]): 4.3%; MIC (Staphylococcus aureus [21]): > 1000 mg/L |
